Assay results taken from PubChem BioAssay AID1019 (Sanford-Burnham Center for Chemical Genomics, 2008).
Among all 190,000 compounds or so, fewer than 10 were called active.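 The calls were made as follows: active = over 50% inhibition of intestinal alkaline phosphatase at 20 µM in the single-dose screen; inactive = the rest.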 Not all results are given here.

Tested on: alkaline phosphatase, intestinal [Bos taurus]
Test: bovine intestinal alkaline phosphatase inhibitors, primary screen, selectivity assay for TNAP inhibitor project, biochemical, bovine IAP, CDP-star luminescence (AID 1019)
Settings: purified bovine IAP, 30 min, at 20 µM, active compounds read high
Outline: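 test system = bovine IAP enzyme | medium = DEA buffer 100 mM, pH 9.8, with MgCl2 1.0 mM, ZnCl2 0.02 mM | detection = luminescence | dosing = single compound dose of 20 µM, 2% DMSO final | incubation = 30 min reaction at room temperature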

inhibition, inactive:
CCCC(=O)OCC(=O)Nc1cc(Cl)ccc1[N+](=O)[O-] 12.7%
O=C(COC(=O)CC1CC2CCC1C2)NC(=O)NC1CCCC1 (centres undefined) -11.4%
COC(=O)c1ccc(NC(=S)Nc2cccc(C)n2)cc1 0.2%
COc1ccccc1NC(=O)c1cc(Cl)nnc1Cl -4%
O=C(CCc1ccc(S(=O)(=O)N2CCOCC2)cc1)NN=C1CCCCCCC1 5%
O=C(COC(=O)CCCNC(=O)c1ccc(Cl)cc1)Nc1cc(Cl)ccc1Cl 33.8%
COc1cccc(/C=N/NC(=O)CNC(=O)c2ccc(S(=O)(=O)N3CCOCC3)cc2)c1OC 16.1%
CS(=O)(=O)Nc1ccc(C2=NN(S(C)(=O)=O)C(c3cccs3)C2)cc1 (centres undefined) -11%
O=C(COC(=O)c1ccc(O)cc1)Nc1nccs1 -1.9%
COc1ccc(C(=O)NC2(C(F)(F)F)NC(=O)N(CCCc3ccccc3)C2=O)c(OC)c1OC (centres undefined) -13%
CCCCC1N2CC3([N+](=O)[O-])CN1CC([N+](=O)[O-])(C2)C3(C)C (centres undefined) 3.9%
Cc1cc(F)ccc1S(=O)(=O)N1CCCOC1CNC(=O)C(=O)NCCC1=CCCCC1 (centres undefined) 6.4%
CC(C)=C1C2CCC1C1C(=O)N(NC(=O)c3ccco3)C(=O)C21 (centres undefined) 41.2%
Cc1csc(NC(=O)CSc2ccc(-c3ccc(F)cc3)nn2)n1 -3.9%
CN(CC(=O)NCCc1ccccc1)S(=O)(=O)c1cnc[nH]1 5.2%
O=S1(=O)CCC(NC(=S)SCc2ccccc2Br)C1 (centres undefined) 23.3%
CCCCNC(=O)CCn1c(=O)c2ccccc2n(Cc2cc(C)ccc2C)c1=O 15.7%
NC(=O)C1=C[C@H](c2csc3ccccc23)C[C@H](OCc2ccc(CO)cc2)O1 -16.7%
S=C(NC1CCCCC1)NN1CCOCC1 -0.1%
COc1ccccc1NC(=O)CCSc1nnc(-c2ccc(O)cc2)o1 3.5%
Nc1cccc(CCc2nc3ccccc3[nH]2)c1 12%
O=[N+]([O-])c1ccc(NCCCO)c(C(F)(F)F)c1 -0.5%
CC(C)c1nc2sc3c(c2c(=O)n1N)CC(C)(C)OC3 -5%
O=C(Nc1cccc(C(F)(F)F)c1)c1cnccn1 5.6%
COc1ccc(OCCCn2cccc2/C=C2/C(=N)N3OC(C)=CC3=NC2=O)cc1 13.7%
CCOC12CC(C)(C)CC(C)(CC3=C1C(=O)CC(C)(C)C3)C2 (centres undefined) -12.4%
Cn1c(CCCOc2ccc(Cl)cc2Cl)n[nH]c1=S 25.8%
CCCCN(CC)C(=S)Nc1ccc2nc3n(c(=O)c2c1)CCCCC3 -16.6%
O=C(CCc1ccccc1)NCCc1cccs1 1.2%
O=C(NN1C(=O)C2C3C=CC(O3)C2C1=O)c1ccccc1 (centres undefined) -0.3%
CN(C(=O)CSc1nnc(-c2c[nH]c3ccccc23)o1)C1CCS(=O)(=O)C1 (centres undefined) -2.2%
CCc1cccc2c(=O)c(C(=O)NCCCOC)c[nH]c12 -5.7%
COc1ccc(CCNC(=O)COC(=O)Cc2cc(OC)c(OC)c(OC)c2)cc1 -4.1%
O=c1cc(CN2CCN(S(=O)(=O)/C=C/c3ccccc3)CC2)c2ccc(O)cc2o1 1.7%
Cc1cccc(N2CCN(C(=O)/C=C/c3ccco3)CC2)c1C 6.3%
CCCCn1nc(C(=O)OCC(=O)Nc2sccc2C(N)=O)c2ccccc2c1=O -0.9%
COc1ccnc(Oc2ccccc2)n1 -11%
O=C1CCCC(O)=C1N=Nc1ccc2ncsc2c1 6.3%
O=C(C1=C[C@H](c2ccc(C(F)(F)F)cc2)C[C@H](OCc2ccc(CO)cc2)O1)N1CCN(Cc2ccccc2)CC1 -12.1%
COC(=O)c1sc(N)c(C(=O)OC)c1COC(=O)CNS(=O)(=O)c1ccc(C)cc1 11.4%
CN(c1ccccc1)S(=O)(=O)c1cc(C(=O)OCC(=O)N2CCN(C(=O)c3ccco3)CC2)ccc1Cl -7.4%
C=CCNC(=S)N1CCN(CCN=Cc2c(C)[nH]n(-c3ccc([N+](=O)[O-])cc3)c2=O)CC1 -6.4%
CCC(C)N(C)C1CCN(C(=S)Nc2ccc(OC)cc2)CC1 (centres undefined) -6.9%
CCC(C)NC(=O)Cn1nc(C(F)(F)F)c2c1CCC2 (centres undefined) -10.6%
CCOc1ccc(-c2n[nH]c(C)c2-c2ccccn2)c(O)c1 -27.5%
O=C(c1cc(Cl)cc(Cl)c1)N1CCC(=O)N(C(COCc2ccccc2)Cc2ccccc2)CC1 (centres undefined) -2.4%
COc1ccc(Cn2c(=O)cc(C)[nH]c2=S)cc1 9.8%
Cc1ccc(Cl)cc1NC(=O)COC(=O)CC(C)(C)C -16%
CCc1ccc(N2CC(O)=C(c3nc4ccccc4c(=O)[nH]3)C2=N)cc1 -19.9%
CC(C)c1cc(NCc2ccccn2)n2c(nc3ccccc32)c1C#N -20.8%
CC(C)[C@@H]1NC(=O)c2cc([N+](=O)[O-])cc(I)c2NCCC[C@@H](C(=O)NC(CC(=O)O)C(N)=O)NC(=O)[C@H](CO)NC1=O (some centres undefined) 6.3%
Cc1ccc(-c2ccc(/C=N/NC(=O)CN3CCOCC3)o2)cc1[N+](=O)[O-] -0.9%
C/C(=N\NC(=O)C(N)=O)c1ccc2c(c1)OCCO2 -4.3%
Cc1ccc(NC(=O)c2cccnc2C(=O)Nc2ccc(C)cc2)cc1 -4.3%
Cc1ccc(CN2CCN(Cc3cccc(C)n3)CC2CCO)cc1 (centres undefined) -23.9%
CCN(CC)c1ccc(C(=O)c2cnc(/N=C/N(C)C)s2)cc1 11.8%
CC(C)CNC(=O)C(=O)Nc1ccc(N(C)C)cc1 -7.9%
O=C(CSc1nnc(-c2ccc([N+](=O)[O-])cc2)o1)Nc1ccccn1 -24.6%
CCO[C@@H]1OC(C(N)=O)=C[C@H](c2ccc(Br)cc2)[C@H]1CCCO -2%
